The values that follow come from ChEMBL document CHEMBL1145402, “Discovery of potent and muscle selective androgen receptor modulators through scaffold modifications” (J Med Chem, 2007).

In general, Ki refers to a measure of affinity in units of concentration, obtained from inhibition or displacement. High values mean lower affinity, low ones higher affinity. Usually EC50 stands for the concentration that produces a half-maximal response. Read a low EC50 as a more potent agent. By AUC(0-t) is commonly meant the area under the concentration-time curve up to a stated or last time point. A low value points to low exposure. The Cmax is the maximum level reached in the sampled fluid or tissue. One may read the solubility as the dissolved amount per volume that the medium holds. Higher therefore signals much dissolved substance.

≈ marks a conversion by molar mass, not a printed value.

Data set [1] addresses T1, Androgen receptor (Homo sapiens, UniProt P10275).
T1 sequence (P10275 whole entry): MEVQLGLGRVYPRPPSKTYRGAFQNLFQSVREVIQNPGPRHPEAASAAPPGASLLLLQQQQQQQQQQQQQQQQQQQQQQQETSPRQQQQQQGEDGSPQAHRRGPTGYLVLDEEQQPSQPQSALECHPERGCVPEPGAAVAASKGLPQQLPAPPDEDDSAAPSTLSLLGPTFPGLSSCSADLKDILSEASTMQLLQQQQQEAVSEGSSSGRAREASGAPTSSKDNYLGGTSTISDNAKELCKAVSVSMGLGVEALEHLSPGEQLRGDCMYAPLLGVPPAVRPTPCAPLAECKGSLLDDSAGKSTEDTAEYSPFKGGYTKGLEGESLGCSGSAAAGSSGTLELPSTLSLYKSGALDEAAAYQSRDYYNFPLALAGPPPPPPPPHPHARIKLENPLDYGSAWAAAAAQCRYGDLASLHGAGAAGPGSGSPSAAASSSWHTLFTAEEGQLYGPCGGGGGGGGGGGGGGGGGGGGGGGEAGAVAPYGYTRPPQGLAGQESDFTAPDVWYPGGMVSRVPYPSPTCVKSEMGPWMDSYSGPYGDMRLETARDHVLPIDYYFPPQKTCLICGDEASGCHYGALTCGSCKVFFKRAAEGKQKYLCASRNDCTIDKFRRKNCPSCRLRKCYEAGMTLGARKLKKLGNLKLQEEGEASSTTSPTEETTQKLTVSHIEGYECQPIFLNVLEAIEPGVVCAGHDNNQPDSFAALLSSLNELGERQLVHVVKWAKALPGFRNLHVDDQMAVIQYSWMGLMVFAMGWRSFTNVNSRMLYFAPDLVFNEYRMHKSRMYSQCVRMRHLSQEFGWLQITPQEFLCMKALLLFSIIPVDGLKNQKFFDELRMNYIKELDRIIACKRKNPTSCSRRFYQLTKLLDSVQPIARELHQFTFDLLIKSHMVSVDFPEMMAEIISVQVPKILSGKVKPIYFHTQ
Nature of the data set: Displacement of [3H]DHT from androgen receptor expressed in MDA-MB-453 cells. The format is cell-based. In general terms: Loss of bound radioactivity is the signal in a displacement assay; it reports binding, not function.

Data set [2] has as its target T1, Androgen receptor. The data set is described as follows: Agonist activity at androgen receptor expressed in C2C12 mouse cells by luciferase reporter transactivation assay. Type of data set: functional, cell-based. A general note: In a reporter assay the amount or activity of a reporter protein is the signal.
Data set [3] in a line: AUC(0-4h) in Sprague-Dawley rat at 10 mg/kg. The format is ADME, organism-based. Further details: time < 5 hr, dose 10 mg/kg. To be noted: plasma.
A short description of data set [4]: Cmax in Sprague-Dawley rat at 10 mg/kg, po. Also noted: dose 10 mg/kg, route oral. To be noted: in vivo. The format is ADME, organism-based.
Data set [5] deals with Rattus norvegicus. Nature of the data set: Stimulation of levator ani muscle weight in Sprague-Dawley rat at 1 mg/kg, po after 14 days. Type of data set: functional. Put shortly: (§1)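 Mature male rats were castrated two weeks before treatment. Compound was given […] once daily for two weeks, then levator ani muscle and ventral prostate were weighed. Weights are expressed as percent of a sham-operated, vehicle-treated intact control group, ±SEM.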

In data set [6] the test system is Rattus norvegicus. Nature of the data set: Stimulation of ventral prostate tissue weight in Sprague-Dawley rat at 1 mg/kg, po after 14 days. The format is functional, Prostate gland. In a few lines: as §1
Data set [7] is described as follows: Aqueous solubility of the compound. The format is physicochemical.
Data set [8] deals with Rattus norvegicus. Nature of the data set: Stimulation of levator ani muscle weight in Sprague-Dawley rat at 0.01 mg/kg, po after 14 days. The format is functional.
Data set [9] has as its system Rattus norvegicus. Nature of the data set: Stimulation of ventral prostate tissue weight in Sprague-Dawley rat at 0.01 mg/kg, po after 14 days. The format is functional, Prostate gland.
The test system of data set [10] is Rattus norvegicus. The data set is described as follows: Stimulation of ventral prostate tissue weight in Sprague-Dawley rat at 3 mg/kg, po after 14 days. Type of data set: functional, Prostate gland. In a few lines: as §1
Data set [11] relates to Rattus norvegicus. Nature of the data set: Stimulation of levator ani muscle weight in Sprague-Dawley rat at 3 mg/kg, po after 14 days. Type of data set: functional. In a few lines:
as §1

Data set [12] has as its system Rattus norvegicus. Nature of the data set: Stimulation of levator ani muscle weight in Sprague-Dawley rat at 0.3 mg/kg, sc after 14 days. The format is functional. To be noted: route subcutaneous. In a few lines: (§2)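 Mature male rats were castrated two weeks before dosing. Testosterone propionate was given subcutaneously for two weeks, then levator ani muscle and ventral prostate were weighed. Weights are expressed as percent of a sham-operated, vehicle-treated intact control group, ±SEM.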

Data set [13] relates to Rattus norvegicus. The data set is described as follows: Stimulation of ventral prostate tissue weight in Sprague-Dawley rat at 0.3 mg/kg, sc after 14 days. Type of data set: functional, Prostate gland. The note with it: route subcutaneous. Put shortly:
as §2

In turn, `CC[C@H]1[C@@H]2[C@H](O)CCN2C(=O)N1c1ccc(C#N)c(Cl)c1C` returned an inhibitory constant (Ki) in [1] of 0.7 nM. In [2], the EC50 is 2.6 nM.

In [1], `Cc1c(N2C(=O)N3CC[C@@H](O)[C@H]3[C@@H]2C(F)(F)F)ccc(C#N)c1Cl` had an inhibition constant (Ki) of 1 nM. In [3], this compound displayed an AUC(0-t) at 5 h of 1.18 µM·h. Also, the peak level in data set [4] (Cmax) was 819 nM. In data set [2], the midpoint of the response, the EC50, lay at 2.9 nM. The Activity is 40% in data set [5] and 3% in [6].

Regarding `Cc1c(N2C(=O)N3CC[C@@H](O)[C@H]3[C@H]2C(F)(F)F)ccc(C#N)c1Cl`, affinity in [1] was put at a Ki of 2.2 nM. For the same compound, the AUC(0-t) at 5 h in [3] came out at 0.63 µM·h. Also, the concentration in data set [4] peaked (Cmax) at 245 nM. A half-maximal response in [2] (EC50) required 2.1 nM. The compound also came in with a solubility in data set [7] of 1140 µg/mL (≈ 3170 µM). The Activity in [5] came out at 30%; in [6] it was 1%.

Consider `Cc1c(N2C(=O)[C@@H]3[C@H](O)CCN3C2=O)ccc(C#N)c1Cl`, for which the Activity in data set [8] is reported as 59%; in data set [9] it was 3%. This compound displayed an AUC(0-t) at 5 h in [3] of 8.8 µM·h. This compound displayed a maximum concentration (Cmax) in [4] of 6900 nM.

`Cc1c(N2C[C@@H]3[C@H](O)CCN3C2=O)ccc(C#N)c1Cl` came in with a Ki in data set [1] of 2 nM. The AUC(0-t) at 5 h in data set [3] amounted to 6.38 µM·h. The compound also came in with a Cmax in data set [4] of 3970 nM. Further, the EC50 in [2] was 15 nM. Further, in data set [7], the solubility was 245 µg/mL (≈ 840 µM). The Activity in [5] was found to be 66%; in data set [6] it was 14%.

As for `Cc1c(N2C(=O)N3CC[C@H](O)[C@H]3[C@@H]2C)ccc(C#N)c1Cl`, the figures for the Activity in [10] and in [11] were 4% and 44%, respectively. In data set [3], this compound yielded an AUC(0-t) at 5 h of 2.89 µM·h. For the same compound, the concentration in [4] peaked (Cmax) at 1620 nM. The compound also yielded a solubility in data set [7] of 613 µg/mL (≈ 2000 µM).

Compound `CC[C@@H]1[C@@H]2[C@@H](O)CCN2C(=O)N1c1ccc(C#N)c(Cl)c1C` gave an inhibition constant (Ki) in data set [1] of 1.6 nM. The compound further showed a half-maximal effective concentration (EC50) in data set [2] of 7.1 nM.

On to `Cc1c(N2C(=O)N3CC[C@H](O)[C@H]3[C@@H]2C(F)(F)F)ccc(C#N)c1Cl`, for which the inhibitory constant (Ki) in [1] was found to be 0.9 nM. For the same compound, the EC50 in [2] was determined as 2.5 nM.

With `Cc1c(N2C[C@@H]3[C@H](O)CC[C@@H]3C2=O)ccc(C#N)c1Cl`, the 50% effective concentration (EC50) in [2] came out at 20 nM. Besides, the figures for the Activity in data set [5] and in data set [6] were 45% and 6%, respectively.

In data set [1], `Cc1c(N2C(=O)N3CC[C@H](O)[C@H]3[C@H]2C(F)(F)F)ccc(C#N)c1Cl` returned a Ki of 1.9 nM. The 50% effective concentration (EC50) in data set [2] was 48 nM.

Regarding `CC[C@@H]1[C@@H]2[C@H](O)CCN2C(=O)N1c1ccc(C#N)c(Cl)c1C`, the inhibitory constant (Ki) in data set [1] turned out to be 2.3 nM. For the same compound, the concentration giving a half-maximal response (EC50) in data set [2] was 7.4 nM.

Compound `Cc1c(N2C(=O)N3CC[C@@H](O)[C@H]3[C@H]2C(C)C)ccc(C#N)c1Cl` registered an inhibition constant Ki in [1] of 23 nM. Further, in data set [2], the 50% effective concentration (EC50) turned out to be 108 nM.

In turn, `CC1=C(c2ccc(C#N)c(Cl)c2C)C(=O)N2CC[C@H](O)[C@@H]12` showed an EC50 in data set [2] of 2 nM.

As to `CCC(=O)O[C@H]1CC[C@H]2[C@@H]3CCC4=CC(=O)CC[C@]4(C)[C@H]3CC[C@]12C` [TESTOSTERONE PROPIONATE], the Activity is on record as 70% in data set [12] and 68% in data set [13].
